Tests used:
[1] = molecular target: Tyrosine-protein kinase Lck (Homo sapiens, UniProt P06239); test: Inhibition of p56 lck tyrosine kinase
In short: (§1)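 Radiometric kinase assay. Enzyme (0.7–100 nM) and substrate (5Km) incubated with ATP/33P-γ-ATP (2Km) and compound serially diluted 3-fold from 10 to 0.0015 μM, 1% DMSO, 30–90 min at room temperature. Product separated by SPA, Dowex or phosphocellulose filter, then counted.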

[2] = molecular target: High affinity nerve growth factor receptor (Homo sapiens, UniProt P04629); test: Inhibition of Trk A kinase activity; in short: as §1
[3] = molecular target: CDC7/DBF4 (Cell division cycle 7-related protein kinase/Activator of S phase kinase) (Homo sapiens, UniProt O00311); test: Inhibition of CDC7/DBF4 kinase activity; type: protein-complex assay
CDC7/DBF4 (Cell division cycle 7-related protein kinase/Activator of S phase kinase), sequence (Q9UBU7 whole entry): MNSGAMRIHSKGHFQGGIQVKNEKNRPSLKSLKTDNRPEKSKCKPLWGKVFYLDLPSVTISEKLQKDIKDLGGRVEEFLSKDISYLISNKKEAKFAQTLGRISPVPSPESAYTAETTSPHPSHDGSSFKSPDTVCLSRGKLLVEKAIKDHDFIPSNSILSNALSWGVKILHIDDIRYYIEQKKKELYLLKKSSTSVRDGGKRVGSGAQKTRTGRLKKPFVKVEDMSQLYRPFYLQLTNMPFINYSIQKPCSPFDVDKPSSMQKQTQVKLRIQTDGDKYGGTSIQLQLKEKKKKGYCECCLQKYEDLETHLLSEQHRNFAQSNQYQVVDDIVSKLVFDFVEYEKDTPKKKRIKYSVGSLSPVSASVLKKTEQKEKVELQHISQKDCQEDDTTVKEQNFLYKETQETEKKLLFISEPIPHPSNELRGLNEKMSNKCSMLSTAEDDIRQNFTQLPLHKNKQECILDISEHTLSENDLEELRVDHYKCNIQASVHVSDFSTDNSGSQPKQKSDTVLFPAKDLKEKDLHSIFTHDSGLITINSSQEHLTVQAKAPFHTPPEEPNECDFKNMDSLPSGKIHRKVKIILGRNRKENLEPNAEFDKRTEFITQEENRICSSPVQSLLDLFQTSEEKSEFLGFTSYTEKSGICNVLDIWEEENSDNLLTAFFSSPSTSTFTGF
CDC7/DBF4 (Cell division cycle 7-related protein kinase/Activator of S phase kinase), sequence (O00311 whole entry): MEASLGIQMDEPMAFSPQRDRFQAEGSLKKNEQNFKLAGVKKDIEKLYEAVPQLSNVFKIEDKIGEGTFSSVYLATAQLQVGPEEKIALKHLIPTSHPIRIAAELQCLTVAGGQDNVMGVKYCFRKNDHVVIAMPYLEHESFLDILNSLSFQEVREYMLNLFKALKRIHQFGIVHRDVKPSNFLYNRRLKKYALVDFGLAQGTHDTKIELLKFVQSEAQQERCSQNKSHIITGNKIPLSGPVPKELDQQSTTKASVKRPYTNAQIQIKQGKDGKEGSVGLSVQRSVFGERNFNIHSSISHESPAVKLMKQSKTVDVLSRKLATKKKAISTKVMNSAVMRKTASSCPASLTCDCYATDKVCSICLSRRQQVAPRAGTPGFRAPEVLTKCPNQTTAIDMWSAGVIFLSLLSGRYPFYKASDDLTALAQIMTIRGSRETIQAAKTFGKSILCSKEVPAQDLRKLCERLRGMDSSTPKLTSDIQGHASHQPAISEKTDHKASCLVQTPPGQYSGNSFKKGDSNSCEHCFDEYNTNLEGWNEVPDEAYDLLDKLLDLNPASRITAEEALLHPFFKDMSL
In short: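 Recombinant CDC7/DBF4 (insect cells), 18 nM, with MCM2 substrate in 50 mM Hepes pH 7.5, 5 mM MgCl2, 1 mM DTT, 3 μM NaVO3. ATP/33P-γ-ATP at 2Km, substrate at 5Km, 1% DMSO, compound 10 to 0.0015 μM in 3-fold steps, 30–90 min at room temperature. SPA bead capture.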

[4] = molecular target: Serine/threonine-protein kinase PLK1 (Homo sapiens, UniProt P53350); test: Inhibition of PLK1 kinase; in short: as §1
[5] = molecular target: Inhibitor of nuclear factor kappa-B kinase subunit epsilon (Homo sapiens, UniProt Q14164); test: Inhibition of IKKi (IKK epsilon) kinase activity; in short: as §1
[6] = system: Rattus norvegicus; test: Maximal concentration in male Sprague-Dawley rats after 10 mg/kg oral dose; type: ADME, organism-based; set-up: dose 10 mg/kg, route oral; conditions: in vivo
In short: (§2)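 Male Sprague Dawley rats (~270), fasted overnight, received a single iv or oral dose in PEG400, 4% Tween 80/dextrose (60:40), three rats per route. Jugular/catheter blood was drawn predose and at 5, 15 and 30 min and 1, 2, 4, 6 and 24 h, and plasma was analysed by LC/MS/MS. Analysis was noncompartmental: Cmax/Tmax observed, AUC by linear trapezoidal rule, and F from dose-normalized oral/iv AUC.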

[7] = molecular target: Tyrosine-protein kinase Lyn (Homo sapiens, UniProt P07948); test: Inhibition of Protein tyrosine kinase Lyn; in short: as §1
[8] = molecular target: Vascular endothelial growth factor receptor 2 (Homo sapiens, UniProt P35968); test: Inhibition of VEGFR-2 kinase activity; in short: as §1
[9] = molecular target: 3-phosphoinositide-dependent protein kinase 1 (Homo sapiens, UniProt O15530); test: Inhibition of PDK1 kinase activity; in short: as §1
3-phosphoinositide-dependent protein kinase 1, sequence (O15530 whole entry): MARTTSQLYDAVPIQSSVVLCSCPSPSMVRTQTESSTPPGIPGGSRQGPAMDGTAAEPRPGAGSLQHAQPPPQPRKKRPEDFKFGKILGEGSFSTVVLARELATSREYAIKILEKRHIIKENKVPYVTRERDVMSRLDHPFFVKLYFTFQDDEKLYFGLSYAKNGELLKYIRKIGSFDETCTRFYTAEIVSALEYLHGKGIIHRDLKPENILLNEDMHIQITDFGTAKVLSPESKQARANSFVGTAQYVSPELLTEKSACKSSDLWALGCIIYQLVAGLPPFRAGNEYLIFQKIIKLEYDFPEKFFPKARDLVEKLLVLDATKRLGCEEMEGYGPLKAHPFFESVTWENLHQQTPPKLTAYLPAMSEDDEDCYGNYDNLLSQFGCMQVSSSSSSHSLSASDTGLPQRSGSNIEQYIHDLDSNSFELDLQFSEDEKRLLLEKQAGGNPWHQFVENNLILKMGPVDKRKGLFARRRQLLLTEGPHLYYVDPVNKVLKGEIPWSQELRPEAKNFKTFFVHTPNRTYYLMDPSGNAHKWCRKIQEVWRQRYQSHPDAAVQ

[10] = Steady-state volume of distribution was evaluated for the compound after i.v. administration at a dose of 5 mg/kg was measured in rats; type: ADME, organism-based; set-up: dose 5 mg/kg, route intravenous; conditions: rat, in vivo, iv, read-out: Vss; in short: as §2
[11] = molecular target: Aurora kinase A (Homo sapiens) (UniProt O14965); test: Inhibition of Aurora kinase A
[12] = Total body clearance was evaluated for the compound after i.v. administration at a dose of 5 mg/kg was measured in rats; type: ADME, organism-based; set-up: dose 5 mg/kg, route intravenous; conditions: rat, in vivo, iv; in short: as §2
[13] = molecular target: Serine/threonine-protein kinase Chk1 (Homo sapiens, UniProt O14757); test: Inhibition of Serine/threonine-protein kinase Chk1
Serine/threonine-protein kinase Chk1, sequence (O14757 whole entry): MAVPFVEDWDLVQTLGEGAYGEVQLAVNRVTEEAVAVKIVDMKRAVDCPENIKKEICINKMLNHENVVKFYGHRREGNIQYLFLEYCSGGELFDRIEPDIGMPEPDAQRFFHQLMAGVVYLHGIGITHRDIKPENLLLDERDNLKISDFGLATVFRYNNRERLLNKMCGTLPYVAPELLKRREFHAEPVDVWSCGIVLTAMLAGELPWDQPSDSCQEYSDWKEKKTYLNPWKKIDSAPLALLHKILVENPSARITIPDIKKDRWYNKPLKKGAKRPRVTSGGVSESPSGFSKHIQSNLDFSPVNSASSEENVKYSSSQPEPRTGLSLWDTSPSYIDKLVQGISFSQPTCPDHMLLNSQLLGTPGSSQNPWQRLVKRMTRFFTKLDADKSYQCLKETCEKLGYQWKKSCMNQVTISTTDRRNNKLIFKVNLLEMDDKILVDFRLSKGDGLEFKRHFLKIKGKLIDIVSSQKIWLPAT
In short: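 ATP/33P-γ-ATP 2Km, substrate 5Km, 1% DMSO, compound 10–0.0015 μM, 30–90 min at room temperature. SPA.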

[14] = molecular target: Mast/stem cell growth factor receptor Kit (Homo sapiens, UniProt P10721); test: Inhibition of KIT kinase activity; in short: as §1
[15] = molecular target: Mitogen-activated protein kinase 1 (Homo sapiens, UniProt P28482); test: Inhibition of Mitogen-activated protein kinase 1 activity
Mitogen-activated protein kinase 1, sequence (P28482 whole entry): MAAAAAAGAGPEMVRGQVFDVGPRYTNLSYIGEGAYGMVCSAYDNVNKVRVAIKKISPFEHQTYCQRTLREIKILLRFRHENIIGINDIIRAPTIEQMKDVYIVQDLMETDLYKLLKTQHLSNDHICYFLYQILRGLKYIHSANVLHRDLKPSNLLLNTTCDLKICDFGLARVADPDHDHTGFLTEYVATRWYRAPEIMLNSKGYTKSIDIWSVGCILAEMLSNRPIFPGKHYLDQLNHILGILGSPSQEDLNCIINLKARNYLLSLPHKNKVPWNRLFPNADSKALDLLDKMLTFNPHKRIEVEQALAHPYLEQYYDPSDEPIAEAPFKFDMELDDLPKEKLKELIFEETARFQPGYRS
In short: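 ERK-2 at 3 nM (insect-cell recombinant) with MBP in Tris-HCl pH 7.4 10 mM, MgCl2 10 mM, DTT 7.4 mM. ATP/33P-γ-ATP 2Km, substrate 5Km, 1% DMSO, 10 to 0.0015 μM compound, 30–90 min at room temperature. Dowex resin (formate, pH 3) removed free ATP; supernatant counted.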

[16] = molecular target: Glycogen synthase kinase-3 beta (Homo sapiens, UniProt P49841); test: Inhibition of Glycogen synthase kinase-3 beta
Glycogen synthase kinase-3 beta, sequence (P49841 whole entry): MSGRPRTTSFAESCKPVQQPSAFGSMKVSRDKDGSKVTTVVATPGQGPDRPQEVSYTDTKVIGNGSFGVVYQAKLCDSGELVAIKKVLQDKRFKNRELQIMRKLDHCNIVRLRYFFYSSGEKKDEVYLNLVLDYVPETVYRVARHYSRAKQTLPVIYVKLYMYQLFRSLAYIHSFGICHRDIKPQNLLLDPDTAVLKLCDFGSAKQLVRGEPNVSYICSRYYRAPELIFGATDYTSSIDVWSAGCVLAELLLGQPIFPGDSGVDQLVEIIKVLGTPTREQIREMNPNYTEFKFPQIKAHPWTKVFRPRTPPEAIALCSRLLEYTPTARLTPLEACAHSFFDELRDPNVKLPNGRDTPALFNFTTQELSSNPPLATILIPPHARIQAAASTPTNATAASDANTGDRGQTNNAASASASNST
In short: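 GSK-3β at 20 nM (in-house, insect cells), MBP substrate, 50 mM Hepes pH 7.5, 3 mM MgCl2, 3 mM MnCl2, 1 mM DTT, 3 μM NaVO3. ATP/33P-γ-ATP 2Km, substrate 5Km, 1% DMSO. 3-fold dilutions from 10 μM, 30–90 min at room temperature. SPA.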

[17] = system: Rattus norvegicus; test: In vivo area under curve was determined for the compound after oral (po) administration at a dose of 10 mg/kg in rats; type: ADME, organism-based; set-up: dose 10 mg/kg, route oral; in short: as §2
[18] = molecular target: Insulin receptor (Homo sapiens, UniProt P06213); test: Inhibition of IR kinase activity; in short: as §1
[19] = molecular target: Protein kinase C beta type (Homo sapiens, UniProt P05771); test: Inhibition of Protein kinase C beta
In short: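 PKCβ was commercially sourced. It was used at 0.7–100 nM enzyme with substrate at 5Km and ATP/33P-γ-ATP at 2Km, 1% DMSO, and compound in 3-fold steps from 10 to 0.0015 μM, for 30–90 min at room temperature. Phosphorylated product was separated and counted. Four-parameter logistic IC50, mean of at least two experiments.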

[20] = molecular target: Cyclin-dependent kinase 5/CDK5 activator 1 (Homo sapiens, UniProt Q00535); test: Inhibition of Cyclin-dependent kinase 5-p35nck5a; type: protein-complex assay
In short: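 Recombinant CDK5/p25 expressed in insect cells, used at 4 nM with histone H1 substrate (5Km) and ATP/33P-γ-ATP (2Km). Run in Tris-HCl pH 7.4 buffer with MgCl2 and DTT, 1% DMSO, for 30–90 min at room temperature. 3-fold dilutions from 10 to 0.0015 μM. Product captured on streptavidin SPA beads and counted.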

[21] = molecular target: Vascular endothelial growth factor receptor 3 (Homo sapiens, UniProt P35916); test: Inhibition of Vascular endothelial growth factor receptor 3; in short: as §1
Vascular endothelial growth factor receptor 3, sequence (P35916 whole entry): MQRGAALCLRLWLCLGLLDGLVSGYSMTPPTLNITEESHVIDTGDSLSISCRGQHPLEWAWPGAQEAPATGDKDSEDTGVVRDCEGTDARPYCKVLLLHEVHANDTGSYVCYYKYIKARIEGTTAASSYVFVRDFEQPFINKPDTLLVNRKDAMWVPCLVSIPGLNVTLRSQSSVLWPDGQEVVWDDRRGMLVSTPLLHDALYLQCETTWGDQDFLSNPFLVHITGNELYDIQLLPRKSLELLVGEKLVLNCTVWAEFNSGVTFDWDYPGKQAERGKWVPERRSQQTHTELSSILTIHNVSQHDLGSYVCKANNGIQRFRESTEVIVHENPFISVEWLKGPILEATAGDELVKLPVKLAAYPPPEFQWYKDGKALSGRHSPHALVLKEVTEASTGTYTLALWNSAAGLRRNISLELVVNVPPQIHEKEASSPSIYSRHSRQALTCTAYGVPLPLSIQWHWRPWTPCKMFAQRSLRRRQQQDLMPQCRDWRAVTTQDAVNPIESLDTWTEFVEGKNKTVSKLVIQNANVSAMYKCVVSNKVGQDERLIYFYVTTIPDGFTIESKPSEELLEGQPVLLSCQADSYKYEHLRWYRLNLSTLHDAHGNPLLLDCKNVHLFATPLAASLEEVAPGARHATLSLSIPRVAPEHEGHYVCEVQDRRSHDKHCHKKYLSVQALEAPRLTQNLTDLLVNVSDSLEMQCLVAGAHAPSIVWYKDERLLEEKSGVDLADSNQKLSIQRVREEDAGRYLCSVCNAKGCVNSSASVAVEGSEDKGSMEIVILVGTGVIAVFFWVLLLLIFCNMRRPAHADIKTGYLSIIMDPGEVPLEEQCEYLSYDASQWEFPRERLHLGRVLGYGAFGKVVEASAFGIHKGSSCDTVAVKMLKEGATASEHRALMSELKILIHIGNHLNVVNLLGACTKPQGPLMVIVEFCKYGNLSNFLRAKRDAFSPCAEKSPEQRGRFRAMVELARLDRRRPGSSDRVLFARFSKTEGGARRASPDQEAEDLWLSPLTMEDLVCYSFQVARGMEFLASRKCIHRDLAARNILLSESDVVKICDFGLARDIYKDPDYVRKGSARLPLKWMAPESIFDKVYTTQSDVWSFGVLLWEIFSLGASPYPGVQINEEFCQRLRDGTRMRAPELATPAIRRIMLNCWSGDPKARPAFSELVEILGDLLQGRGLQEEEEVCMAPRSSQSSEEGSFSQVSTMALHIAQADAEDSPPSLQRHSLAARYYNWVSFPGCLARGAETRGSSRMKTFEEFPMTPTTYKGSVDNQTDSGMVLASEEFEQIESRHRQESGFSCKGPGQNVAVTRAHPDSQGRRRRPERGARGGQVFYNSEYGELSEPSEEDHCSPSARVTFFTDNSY

[22] = molecular target: Insulin-like growth factor 1 receptor (Homo sapiens, UniProt P08069); test: Inhibition of Insulin-like growth factor I receptor
In short: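 IGF1R (6 nM, insect-cell recombinant) phosphorylating IRStide in 50 mM Hepes pH 7.5, 3 mM MnCl2, 1 mM DTT, 3 μM NaVO3. 33P-ATP mix at 2Km, substrate 5Km, 1% DMSO. Compound in 3-fold series from 10 μM, 30–90 min at room temperature. SPA counting.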

[23] = molecular target: Serine/threonine-protein kinase PAK 4 (Homo sapiens, UniProt O96013); test: Inhibition of PAK4 kinase; in short: as §1
Serine/threonine-protein kinase PAK 4, sequence (O96013 whole entry): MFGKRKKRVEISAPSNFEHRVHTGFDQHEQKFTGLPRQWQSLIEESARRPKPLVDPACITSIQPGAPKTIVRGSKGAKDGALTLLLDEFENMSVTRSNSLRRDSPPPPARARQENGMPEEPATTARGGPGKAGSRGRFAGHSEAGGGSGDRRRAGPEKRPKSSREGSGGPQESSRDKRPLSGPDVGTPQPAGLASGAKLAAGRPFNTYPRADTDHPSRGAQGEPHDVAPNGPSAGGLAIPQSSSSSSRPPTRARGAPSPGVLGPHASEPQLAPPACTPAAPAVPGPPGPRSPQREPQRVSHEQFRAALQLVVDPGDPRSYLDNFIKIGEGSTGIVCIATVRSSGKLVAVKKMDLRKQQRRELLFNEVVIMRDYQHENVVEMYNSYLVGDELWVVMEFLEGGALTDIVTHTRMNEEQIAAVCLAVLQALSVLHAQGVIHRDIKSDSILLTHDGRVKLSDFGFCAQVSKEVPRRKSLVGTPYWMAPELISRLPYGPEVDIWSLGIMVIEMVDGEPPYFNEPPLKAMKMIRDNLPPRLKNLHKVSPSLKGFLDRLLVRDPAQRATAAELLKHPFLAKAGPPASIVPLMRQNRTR

[24] = Oral bioavailability after oral (po) administration at a dose of 10 mg/kg was measured in rats; type: ADME, organism-based; conditions: rat, in vivo, read-out: Bioavailabiility; in short: as §2
[25] = system: Rattus norvegicus; test: In vivo half-life period for compound after i.v. administration at a dose of 5 mg/kg was measured in rats; type: ADME, organism-based; set-up: dose 5 mg/kg, route intravenous; conditions: iv; in short: as §2
[26] = species: Rattus norvegicus; test: Metabolic rate for compound was observed in rat hepatocytes; type: ADME, Liver, Hepatocyte
In short: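 Compound at 1 μM was incubated with 10^6 rat hepatocytes in 1 mL Leibovitz's medium at 37 °C with shaking. Samples were taken at 0.5–90 min and quenched in ice-cold acetonitrile. Parent was quantified by LC/MS/MS, with hepatocyte-free controls and reference clearance drugs.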

An IC50 [1] greater than 10 µM, an IC50 [2] greater than 10 µM and an IC50 [3] greater than 10 µM were found for `O=C(Cc1ccc2ccccc2c1)Nc1cc(C2CC2)n[nH]1` in this work. For the same compound, the IC50 [4] was greater than 10 µM, the IC50 [5] was greater than 10 µM and the Cmax [6] was 9.63 µM. For the same compound, the IC50 [7] was greater than 10 µM, the IC50 [8] was greater than 10 µM and the IC50 [9] was greater than 10 µM. It also gave a Vd [10] of 1.06 L/kg, an IC50 [11] greater than 10 µM and a clearance [12] of 13.5 mL/min/kg. The IC50 [13] was greater than 10 µM, the IC50 [14] was greater than 10 µM and the IC50 [15] was 4.6 µM. The IC50 [16] was 1.91 µM, the AUC total [17] was 38.18 µM·h and the IC50 [18] was greater than 10 µM. It also gave an IC50 [19] greater than 10 µM, an IC50 [20] of 0.114 µM and an IC50 [21] greater than 10 µM. It also gave an IC50 [22] greater than 10 µM, an IC50 [23] greater than 10 µM and a bioavailability [24] of 89.8%. For the same compound, the T1/2 [25] was 1 h and the Metabolic rate [26] was 27.8 mL/min/kg.
